NPY-Y2 antag: blocks the human neuropeptide Y Y2 receptor; 140,000 tested, 0.99% active; AID 793; inhibition, % at 2.7 µM; P49146; NPY-Y2 expressing cells, antagonist mode; in the data active = inhibition above about 17%;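 also: 0% = vehicle with agonist challenge and 100% = reference antagonist with challenge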
Target sequence (P49146 whole entry, looked up): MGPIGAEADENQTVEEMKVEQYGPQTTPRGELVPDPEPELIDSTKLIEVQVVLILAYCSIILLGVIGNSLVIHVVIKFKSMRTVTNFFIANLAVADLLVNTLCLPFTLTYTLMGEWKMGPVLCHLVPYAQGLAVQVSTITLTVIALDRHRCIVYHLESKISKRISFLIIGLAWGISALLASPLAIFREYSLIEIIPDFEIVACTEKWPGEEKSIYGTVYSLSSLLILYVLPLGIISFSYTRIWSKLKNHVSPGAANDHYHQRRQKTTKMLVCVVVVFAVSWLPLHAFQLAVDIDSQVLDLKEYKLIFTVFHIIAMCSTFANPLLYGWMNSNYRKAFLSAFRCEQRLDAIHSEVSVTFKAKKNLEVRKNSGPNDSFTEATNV
NPY-Y1 PAM-ag: human NPY-Y1 potentiation or agonism, primary screen; P25929; NPY-Y1 expressing cells, potentiator/agonist activation; activation, % at 3.6 µM; 220,000 tested, 0.37% active; AID 1304; in the data active = activation above about 33%, passing the limit was not always enough;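 also: cells stimulated with NPY at EC10 then isoproterenol at EC100; 0% = low agonist plus stimulus and 100% = saturating agonist plus stimulus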
Target sequence (P25929 whole entry, looked up): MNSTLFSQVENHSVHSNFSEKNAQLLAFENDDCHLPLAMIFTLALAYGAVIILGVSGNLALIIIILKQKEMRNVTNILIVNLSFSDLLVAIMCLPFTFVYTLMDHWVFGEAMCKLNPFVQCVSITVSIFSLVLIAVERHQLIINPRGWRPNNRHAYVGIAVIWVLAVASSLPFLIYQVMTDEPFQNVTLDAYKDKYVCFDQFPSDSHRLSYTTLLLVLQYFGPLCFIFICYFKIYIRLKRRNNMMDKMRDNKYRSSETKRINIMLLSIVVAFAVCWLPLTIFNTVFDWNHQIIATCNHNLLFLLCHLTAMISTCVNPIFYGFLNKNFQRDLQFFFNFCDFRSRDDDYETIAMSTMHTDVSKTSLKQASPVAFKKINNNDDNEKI
NPY Y1 blocker: NPY-Y1 (human) receptor antagonism. P25929. HEK293-CNG Y1 cells, membrane potential fluorescence; NPY at EC95, then isoproterenol. inhibition, % at 3.6 µM. 200,000 tested, 1% active;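 active = inhibition above the campaign mean inhibition of all tested compounds plus 3 SD, cut at about 20% in these data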;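 also: 0% = DMSO wells given NPY plus isoproterenol and 100% = isoproterenol alone without NPY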
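Assay system: HEK293 cells with Y1 receptor plus CNG channel | Probe or stimulus: NPY (25 nM), isoproterenol (1 µM), Ro 20-1724 (25 µM) | Timing: Compound incubation 1 h at room temperature, readout 45 min post-stimulation | Measured by: Membrane-potential fluorescent dye readout | Benchmarks: High control isoproterenol alone, low control NPY with isoproterenol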
NPY2 pot ag: potentiators or agonists of human neuropeptide Y receptor Y2; P49146; activation, % at 3.6 µM; cells expressing NPY-Y2, potentiator/agonist read-out; 220,000 tested, 0.45% active; in the data active = activation above about 27%;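 also: cells stimulated with NPY near EC25 plus isoproterenol at EC100; 0% = vehicle plus submaximal agonist and 100% = vehicle plus saturating agonist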
NPY1 antag ctr: antagonizes human NPY-Y1, counter-screen to NPY-Y2 antagonists; shares compounds with NPY-Y2 antag; 710 tested, 19% active; inhibition, % at 3.6 µM; AID 1256; cell-based NPY-Y1 antagonism counterscreen; in the data active = inhibition above about 20%;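 also: cells challenged with NPY then isoproterenol with cAMP sensed through a CNG channel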
NPY2 antag conf: confirmation of human neuropeptide Y receptor Y2 antagonists; shares compounds with NPY-Y2 antag; HEK293 NPY-Y2 CNG channel, membrane potential fluorescence; inhibition, % at 2.8 µM; 710 tested, 32% active;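 active = mean inhibition of triplicate wells above the hit cutoff set in the primary screen, cut at about 17% in these data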;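 also: 0% = DMSO with NPY challenge and 100% = BIIE0246 high control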
* marks the source's active call; other numbers are inactive results; . = no result shown. Sampled rows, rich in hits. Any-hit rate of the full collection: about 1.8%.

SMILES | NPY-Y2 antag | NPY-Y1 PAM-ag | NPY Y1 blocker | NPY2 pot ag | NPY1 antag ctr | NPY2 antag conf
CCCSc1nnc(NC(=O)Nc2ccccc2OC)s1 | . | 1.1 | . | -32.7 | . | .
CC(c1ccccc1)C1CC(=O)N(Cc2ccccc2)C1=O (stereo unspecified) | . | 13.7 | 2.3 | 10.9 | . | .
Cc1cc(C)c2c(=O)[nH]c(SCC(=O)Nc3ccccc3)nc2n1 | 18.7* | -7.5 | -0.6 | -7.5 | 1.4 | 5.0
CCOc1ccc2nc(NC(=O)CS(=O)(=O)c3ccc(C)cc3)sc2c1 | 24.6* | -17.4 | 8.5 | -17.6 | 15.6 | 18.0*
O[C@@H]1COC(Nc2ccc(N=Nc3ccccc3)cc2)C[C@@H]1O (stereo partly specified) | . | 21.0 | . | 22.1 | . | .
CCS(=O)(=O)N1Cc2ccccc2CC1C(=O)NC(C)C12CC3CC(CC(C3)C1)C2 (stereo unspecified) | 19.4* | -6.7 | 10.3 | -13.5 | 4.9 | 9.0
Cc1ccn2c(CNCC3OCCc4ccccc43)c(C(=O)N3CCCCCC3)nc2c1 (stereo unspecified) | . | -5.6 | -0.2 | -3.5 | . | .
Cn1c2c(c(=O)n(C)c1=O)C(C(F)(F)F)(C(F)(F)F)N=C(c1ccccc1Cl)N2 | -1.4 | -5.0 | -1.8 | 11.4 | . | .
CCOC(=O)c1c(NC(=O)CSC2=NN3CCCC(=O)N=C3S2)sc2c1CCCCC2 | 18.6* | 0.0 | 2.9 | 7.4 | 25.4* | 42.8*
CCCCc1cc(O)c(CCCC)c(O)c1 | 20.6* | 19.4 | -6.4 | 14.4 | -1.1 | -3.6
O=C(c1ccco1)N(CCCN1CCOCC1)c1nc(-c2ccc(F)cc2)cs1 | 19.0* | -30.3 | 9.4 | -15.5 | 15.7 | 12.9
Cc1ccc(N=C2S/C(=C\c3cn(CC(=O)O)c4ccccc34)C(=O)N2C)cc1 | -0.4 | 15.7 | 6.0 | 1.1 | . | .
CCOC(=O)Cn1nc(-c2ccccc2)c2cnc3ccc(CC)cc3c21 | 26.2* | 2.3 | 3.6 | 5.6 | 20.1 | 12.8
CCN(CC)c1ccc(NC(=O)COC(=O)CSc2ccc(Br)cc2C)cc1 | 6.1 | -19.8 | 5.0 | -4.9 | . | .
Cc1ccc(N(CC(=O)NCc2ccccc2Cl)S(=O)(=O)c2cccs2)cc1 | 22.2* | -6.8 | 13.7 | 1.4 | 3.6 | 8.3
N#Cc1c(NC(=S)NC(=O)c2ccccc2)sc2c1CCCC2 | 1.3 | -9.8 | -4.7 | 8.0 | . | .
Cc1ccc(COc2ccc(Br)cc2/C=N/O)cc1 | 15.2 | -22.0 | 14.1 | -25.2 | . | .
CCN(CC)CCCN=Cc1c(O)n(Cc2ccccc2)c(=O)c2ccccc12 | 3.7 | 0.2 | 2.6 | -11.5 | . | .
COCCCC1CCN(C(=O)CCc2nnc(CCCCc3ccccc3)o2)CC1 | . | 5.5 | 5.5 | 3.6 | . | .
COc1ccc(C(=O)NCCCc2nc3ccccc3n2Cc2cc(C)ccc2C)cc1OC | -0.4 | -6.2 | 1.9 | 2.3 | . | .
O=C(CSc1ncn(-c2ccccc2)n1)Nc1ccc2c(c1)OCCO2 | 18.1* | -23.7 | 5.2 | -3.5 | 27.0* | 23.5*
Cc1c(C(=O)Nc2nc3ccccc3[nH]2)oc2ccc(Br)cc12 | 19.0* | -6.1 | -0.9 | -19.4 | 11.6 | 13.6
Cc1ccc(NC(=S)NCc2ccc3c(c2)OCO3)c(C)c1 | 20.6* | -9.4 | 6.0 | -19.6 | 7.1 | 10.3
CCOc1ccccc1CNCCNCC(C)O (stereo unspecified) | . | -1.7 | 4.3 | -7.9 | . | .
O=C(Nc1ccccc1)OCc1cc(-c2ccccc2Cl)on1 | 21.8* | -10.1 | 16.5 | -18.5 | 19.4 | 17.9*
SMILES | NPY-Y2 antag | NPY-Y1 PAM-ag | NPY Y1 blocker | NPY2 pot ag | NPY1 antag ctr | NPY2 antag conf
O=S(=O)(c1ccc(-c2ccon2)s1)N1CCN(c2ccncc2)CC1 | . | 4.8 | . | -18.6 | . | .
COC(=O)c1ccc(C#Cc2ccccc2)o1 | . | -13.4 | . | -9.8 | . | .
O=C(Nc1ccccc1Cl)c1ccc(-n2cccn2)c([N+](=O)[O-])c1 | . | 4.4 | 0.9 | -4.2 | . | .
COc1cccc(/C=N/n2c(-c3n[nH]c4c3CCC4)n[nH]c2=S)c1OC | . | -19.2 | . | -6.6 | . | .
COc1ccc(Cc2c(O)nc(SCC(=O)NC(C)(C)C)[nH]c2=O)cc1 | . | 24.7 | 2.3 | 6.3 | . | .
COc1ccc(/C=N/NC(=O)c2nc(-c3ccccc3)cc(-c3ccccc3)n2)cc1 | 19.9* | -52.8 | 2.5 | -56.9 | 21.8* | 26.9*
COc1cc(/C=C2\SC(=Nc3c(C)n(C)n(-c4ccccc4)c3=O)NC2=O)ccc1O | 30.7* | -27.5 | 20.1* | -6.3 | 48.3* | 74.2*
Clc1cccc(CSc2nnc(-c3ccccn3)n2Cc2ccco2)c1 | 20.4* | 22.1 | -0.5 | -13.0 | 11.7 | 7.5
CCn1c(SCC(=O)N/N=C/c2ccc(C)o2)nnc1-c1ccc(C(C)(C)C)cc1 | 5.0 | -5.4 | -0.2 | -3.4 | . | .
CCOC(=O)N1CCN(CC(O)COCc2ccc(OC)c(OC)c2)CC1 (stereo unspecified) | 0.8 | -34.4 | -2.1 | -9.9 | . | .
Cc1ccc(C(=O)NC2CCCCNC2=O)cc1 (stereo unspecified) | . | 7.9 | . | 2.5 | . | .
CCn1c(C(C)NC(=O)c2cccs2)n[nH]c1=S (stereo unspecified) | 22.4* | 4.9 | 1.0 | -1.5 | 0.8 | -0.1
C=CCOC(=O)c1cn(CC)c2nc(C)ccc2c1=O | . | -4.5 | -0.9 | 6.2 | . | .
O=C(COc1ccc(Cl)cc1Cl)N/N=C/CCc1ccccc1 | 20.6* | 11.4 | 1.4 | -26.1 | 2.8 | 7.7
NS(=O)(=O)c1cccc(-n2cnnn2)c1 | . | 12.3 | . | 0.3 | . | .
CC1(C)CC(=O)C2=C(C1)OC(N)=C(C#N)C2c1cc2c(cc1[N+](=O)[O-])OCO2 (stereo unspecified) | 1.2 | 1.7 | -3.5 | 5.5 | . | .
Cc1nc2ccccc2c(=O)n1NC(=O)c1cc(Br)ccc1Cl | . | -18.2 | . | -16.9 | . | .
CC1C(=O)OC(c2ccc(Br)cc2)C(C)(C)C1=O (stereo unspecified) | . | -7.2 | . | -2.5 | . | .
O=C(COC(=O)/C=C/c1ccc(Cl)cc1)Nc1ccccc1-c1ccccc1 | 22.1* | 5.1 | -1.7 | 9.8 | 19.7 | 17.2*
Cc1n[nH]c(=S)n1/N=C/c1ccccc1OCc1ccc(Cl)cc1Cl | 17.2* | -16.1 | -1.4 | -10.6 | 27.4* | 54.3*
CCOc1ccc(-n2c(SCc3nc(-c4cccs4)no3)nnc2-c2ccncc2)cc1 | 17.9* | -51.5 | 17.8 | -1.9 | 16.8 | 13.9
Cc1ccc(NC(=O)c2cc(N(C)C)ccc2[P+](=O)O)cc1 | 20.6* | 1.0 | 3.2 | 6.3 | 5.3 | -0.2
CC(=O)Nc1ccc(NC(=O)COC(=O)C2(c3ccc(Cl)cc3)CCCC2)cc1 | -2.6 | 5.5 | -3.3 | 6.6 | . | .
CN(C)S(=O)(=O)Nc1cc(F)cc(F)c1 | . | -5.8 | 0.1 | -4.1 | . | .
N#Cc1ccc(-c2cccnc2)nc1SCc1ccc(Cl)c(Cl)c1 | 27.2* | 2.5 | 3.6 | 10.5 | 19.5 | 21.3*

Screening results: PubChem BioAssay, The Scripps Research Institute Molecular Screening Center
